Results taken from ChEMBL document CHEMBL1122737, “5-[(Aminoalkyl)amino]-substituted anthra[1,9-cd]pyrazol-6(2H)-ones as novel anticancer agents. Synthesis and biological evaluation” (1984).

How the values were obtained:
[1] = Compound was evaluated in vivo for the antitumor activity at a dose of 1.25 mg/kg & 3.75 mg/kg against mammary adenocarcinoma 16C to assess tumor growth delay (T-C).; format: functional, Mus musculus
How it was run: (§1)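 Mammary adenocarcinoma 16C is implanted sc in mice on day 0. Treatment is iv on days 1, 5 and 9, with dose per injection and total. Tumors are measured in two dimensions three times weekly to give growth delay (T − C, days) and gross log kill. Cured mice are excluded from these calculations.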

[2] = Compound was evaluated in vivo for the antitumor activity at a dose of 2.5 mg/kg & 7.5 mg/kg against mammary adenocarcinoma 16C to assess tumor growth delay (T-C); format: functional, Mus musculus; how it was run: as §1
P388 [3] = assay: In vivo antitumor activity against P388 leukemia cells at a dose of 0.75 mg/kg as a single injection and 1.5 mg/kg as a total; format: functional, Mus musculus
How it was run: (§2)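 Murine P388 leukemia, drug given ip on a q04d × 02 schedule (a slightly modified NCI protocol). Dose is listed per injection and as a total. Read-out is % T/C survival. Mice alive at 30 days count as cured and are left out of % T/C. Cured/tested counts are reported.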

P388 [4] = assay: In vivo antitumor activity against P388 leukemia cells at a dose of 1.5 mg/kg as a single injection and 3 mg/kg as a total; format: functional, Mus musculus; how it was run: as §2
[5] = In vivo antitumor activity at a single dose of 2.5 mg/kg & 7.5 mg/kg total against mammary adenocarcinoma 16C
[6] = In vivo antitumor activity at a single dose of 1.25 mg/kg & 3.75 mg/kg total against mammary adenocarcinoma 16C
L1210 = assay: Antitumor activity against L1210 lymphocytic cells in vitro; format: functional; details: Mus musculus, read-out: ID50 (the source's name)
[7] = In vivo antitumor activity at a single dose of 12.5 mg/kg & 37.5 mg/kg total against mammary adenocarcinoma 16C to assess tumor growth delay (T-C); format: functional, Mus musculus; how it was run: as §1
[8] = In vivo antitumor activity at a single dose of 6.5 mg/kg & 18.8 mg/kg total against mammary adenocarcinoma 16C to assess tumor growth delay (T-C); format: functional, Mus musculus; how it was run: as §1
[9] = In vivo antitumor activity at a single dose of 12.5 mg/kg & 37.5 mg/kg total against mammary adenocarcinoma 16C; format: functional, Mus musculus
How it was run: (§3)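 Mice were inoculated sc with mammary adenocarcinoma 16C on day 0 and given the agent (as the dihydrochloride salt) iv on days 1, 5 and 9. Tumors were measured in two dimensions three times weekly. Tumor growth delay (T − C, days) and gross log kill were derived, with cured mice excluded from these calculations.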

[10] = In vivo antitumor activity at a single dose of 6.5 mg/kg & 18.8 mg/kg total against mammary adenocarcinoma 16C; format: functional, Mus musculus; how it was run: as §3
P388 [11] = assay: In vivo antitumor activity against P388 leukemia cells at a dose of 12.5 mg/kg (single injection) and 25 mg/kg (Total ); format: functional, Mus musculus; how it was run: as §2
P388 [12] = assay: In vivo antitumor activity against P388 leukemia cells at a dose of 25 mg/kg as a single injection and 50 mg/kg as a total; format: functional, Mus musculus; how it was run: as §2
P388 [13] = assay: Evaluated in vivo for the antitumor activity against P388 leukemia cells at a dose of 50 mg/kg (single injection) and 100 mg/kg (Total ); format: functional, Mus musculus; how it was run: as §2
P388 [14] = assay: in vivo for the antitumor activity against P388 leukemia cells at a dose of 100 mg/kg (single injection) and 200 mg/kg (Total); format: functional, Mus musculus; how it was run: as §2

Compound `O=C1c2c(O)ccc(O)c2C(=O)c2c(NCCNCCO)ccc(NCCNCCO)c21` [MITOXANTRONE] has a T-C [1] of 3 days, a T-C [2] of 4.1 days and a T/C (P388 [3]) of 231%. For the same compound, the T/C (P388 [4]) was 278%, the Gross kill [5] was 1.1 and the Gross kill [6] was 0.8.

For `O=C1c2c(O)cccc2-c2nn(CCNCCO)c3ccc(NCCNCCO)c1c23` [LOSOXANTRONE], the IC50 (L1210) was 5.13 nM, the T-C [7] was 11.4 days and the T-C [8] was 7 days. The Gross log kill [9] was 3.1, the Gross log kill [10] was 1.9 and the T/C (P388 [11]) was 219%. The T/C (P388 [12]) was 248%.

Compound `O=C1c2cccc(O)c2-c2nn(CCNCCO)c3ccc(NCCNCCO)c1c23` has a T/C (P388 [13]) of 172% and a T/C (P388 [14]) of 221%.
